DNA FID counter – displaces DNA intercalator in HCV helicase counter-screen; DNA fluorescent intercalator displacement, fluorescence; inhibition, % at 7.9 µM; 290,000 compounds, 0.17% hits; AID 1845; in the data active = inhibition above about 37%;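 also: 0% = vehicle and 100% = reference compound; higher means more ethidium bromide displaced from hairpin DNA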
T cruzi inh – T. cruzi replication inhibition; T. cruzi beta-gal in NIH3T3, luminescence, 90 h; inhibition, % (no concentration beside the values); 300,000 compounds, 1.4% hits; AID 1885;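 active = mean inhibition across valid replicates above about 55%, limit read from the data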;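 also: signal also drops with host cell toxicity which is not excluded here; 0% = plate median of DMSO wells and 100% = zero luminescence signal; higher percent means less beta-gal luminescence so fewer parasites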
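assay system = mouse NIH/3T3 fibroblasts infected with β-gal-expressing T. cruzi Tulahuen C4 | input = 5,000 NIH/3T3 host cells per well | buffer or medium = DMEM plus 2% FBS | timing = 3 h host attachment, then at least 90 h co-culture | measured by = GalScreen luminescence, 60 min | evaluation = luminescence reflecting intracellular parasite burden, expressed as percent inhibition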
MEKK2mut PB1 HTS – signal of MEK5 binding to mutant human MEKK2 PB1 domain; 290,000 compounds, 0.35% hits; percent response, % at 10 µM; AID 1530; bead flow cytometry, Alexa488-MEK5 binding to MEKK2 mutant; in the data active = percent response above about 24%, passing the limit was not always enough
MEKK3 PB1 HTS – raises or lowers MEK5 binding to the human MEKK3 PB1 domain; Q99759; bead-based flow cytometry, Alexa488-MEK5 binding to MEKK3; actives lie on both sides; 0 = blocked by unlabeled MEK5, 100 = vehicle; binding response (% of control), % at 10 µM; 290,000 compounds, 1.4% hits;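 active = binding response more than 3 SD above or below the average of its plate-row segment, actives on both sides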;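 also: Alexa488 bead fluorescence after subtracting the streptavidin-only scavenger bead signal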
Target sequence (Q99759 whole entry, looked up, the tested form may be a part): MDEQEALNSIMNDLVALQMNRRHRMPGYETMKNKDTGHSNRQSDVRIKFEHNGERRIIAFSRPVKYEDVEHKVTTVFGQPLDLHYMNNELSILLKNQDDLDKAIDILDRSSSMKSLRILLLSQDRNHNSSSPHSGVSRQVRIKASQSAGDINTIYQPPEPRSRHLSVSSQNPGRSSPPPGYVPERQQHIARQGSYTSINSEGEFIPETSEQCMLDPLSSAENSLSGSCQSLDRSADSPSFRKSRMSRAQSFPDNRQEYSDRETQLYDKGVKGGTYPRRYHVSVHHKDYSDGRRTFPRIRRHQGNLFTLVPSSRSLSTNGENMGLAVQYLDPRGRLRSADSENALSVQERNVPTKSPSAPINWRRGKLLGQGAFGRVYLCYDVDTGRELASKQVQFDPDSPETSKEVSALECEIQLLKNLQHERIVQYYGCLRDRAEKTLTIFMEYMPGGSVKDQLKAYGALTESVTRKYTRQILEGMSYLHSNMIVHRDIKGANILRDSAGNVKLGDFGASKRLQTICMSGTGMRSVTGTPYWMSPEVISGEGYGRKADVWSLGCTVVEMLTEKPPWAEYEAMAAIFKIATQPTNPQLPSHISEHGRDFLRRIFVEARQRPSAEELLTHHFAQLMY
MEKK2 WT-MEK5 – raises or lowers MEK5 binding to wildtype human MEKK2 PB1 domain. Q9Y2U5. bead flow cytometry, Alexa488-MEK5 binding to MEKK2 WT; actives lie on both sides. binding response (% of control), % at 10 µM. 290,000 compounds, 1.1% hits; in the data active = binding response below about 67% or above about 130%
NS3 helicase inh – inhibitors of Hepatitis C virus NS3 helicase; NS3 helicase DNA unwinding, Cy5 molecular beacon fluorescence; 290,000 compounds, 0.56% hits; AID 1800; inhibition, % at 10.9 µM;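 active = inhibition above the mean of all tested compounds plus 3 SD, set per campaign, cut at about 35% in these data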;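 also: 0% = DMSO wells and 100% = thioflavine S control wells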
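Compound dosing – single dose, 10.9 µM nominal final, DMSO 0.8% final · System – NS3 helicase fragment of HCV · Buffer or medium – MOPS pH 6.5, MgCl2, DTT, Tween20, BSA · Signal – Cy5 beacon fluorescence read at start and 1 h · Also added – annealed dual-labelled DNA beacon duplex, ATP-started · Schedule – 1 h at 25 °C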
The depositor's hits bear a star; · = no result given. Sampled rows, rich in hits. Any-hit rate of the full collection: about 4.1%.

SMILES | DNA FID counter | T cruzi inh | MEKK2mut PB1 HTS | MEKK3 PB1 HTS | MEKK2 WT-MEK5 | NS3 helicase inh
CCOc1ncccc1C(=O)OCC(=O)Nc1ccc2c(c1)OCO2 | -1 | -6 | 0 | 104 | 101 | 12
C[N+]1(CC(=O)NNc2c3ccccc3nc3ccccc23)CCOCC1 | 43* | 37 | -3 | 101 | 98 | 9
CCN(CC)Cc1cc2[nH]c3c4ccc(Cl)cc4ncc3c2cc1OC | 59* | 62* | 38* | 96 | 163* | -26
CN=c1scc(-c2ccc(OC)cc2)n1/N=C(\C)c1cccnc1 | -26 | 58* | -10 | 102 | 94 | 5
CN(C)/C=C/c1c([N+](=O)[O-])c2ccc(O)cc2n1-c1ccccc1 | -1 | -27 | -44 | 63 | 65 | 28
CC1CC(C)CN(CCOCCSc2ccccc2)C1 (configuration not stated) | 9 | 60* | 12 | 95 | 111 | -15
Cc1ccc(-n2c(SCC(=O)c3c(N)n(C)c(=O)n(C)c3=O)nc3sc4c(c3c2=O)CCCC4)c(C)c1 | -5 | 68* | -2 | 102 | 94 | -1
CCS(=O)(=O)c1ncc(CO)n1CCc1ccccc1 | -2 | -23 | 0 | 94 | 96 | -3
CCOC(=O)c1ccc2c(c1)N(CC)/C(=C\C=C1/SC(=S)N(CC)C1=O)N2CC | -3 | · | · | · | · | -8
CCCNC(=O)c1ccc(N2CCC3(CC2)CC(c2ccccc2)=NO3)c(NC(=O)c2ccc(Br)cc2)c1 | -23 | 21 | 0 | 99 | 88 | 18
CC(C)n1cc(CN2CCCC(C(=O)Nc3cccc(-c4cc5ccccc5[nH]4)c3)C2)cn1 (configuration not stated) | 32 | 45 | 22 | 104 | 180* | -33
O=[N+]([O-])c1ccc2[nH]cc(S(=O)(=O)N3CCN(c4cccc(Cl)c4)CC3)c2c1 | 39* | 24 | 11 | 104 | 113 | -19
O=C(Nc1ccccc1O)c1ccc(NS(=O)(=O)c2cccc3cccnc23)cc1 | -10 | -16 | -10 | 100 | 91 | -22
Cn1c(=NC(=O)c2ccco2)sc2ccccc21 | -14 | 0 | -2 | 83 | 89 | 2
CC(=O)C1=C(C)NC(SCC(=O)c2ccc(Cl)cc2Cl)=C(C#N)C1c1ccco1 (configuration not stated) | 3 | 66* | -1 | 104 | 85 | 6
Cc1ccc2c(c1)C1CN(C)CCC1N2C(=S)NC(=O)c1ccc(Br)cc1 (configuration not stated) | -5 | 64* | -11 | 105 | 102 | -1
Cc1c(C#N)c(N=CN(C)C)c(C(=O)c2ccc(Br)cc2)n1-c1ccc(Cl)cc1 | -29 | 57* | 6 | 102 | 104 | -4
Cc1cccc(C2c3[nH]c4ccccc4c3CCN2C(=O)c2noc3c2CCCC3)n1 (configuration not stated) | -22 | -3 | -5 | 99 | 95 | -14
OCCC1CN(Cc2ccc3nonc3c2)CCN1Cc1ccsc1 (configuration not stated) | -1 | 70* | -8 | 99 | 96 | 5
CCCCn1c(N)c(N(CCOC)C(=O)CSc2nnc(-c3ccncc3)n2CCC)c(=O)[nH]c1=O | · | -7 | · | · | · | ·
Cc1ccc(S(=O)(=O)NC2c3cccc4cccc(c34)C2Sc2nc(C)cc(C)n2)cc1 (configuration not stated) | -9 | 41 | -1 | 103 | 98 | -11
Cc1cccc(CNC(=O)c2cc(S(=O)(=O)N3CCOCC3)cn2C)c1 | -13 | 2 | 0 | 97 | 103 | 1
O=S(=O)(NCCC1=CCCCC1)c1ccc(OC(F)(F)F)cc1 | · | 0 | · | · | · | ·
O=C(c1cc(-c2ccncc2)nc2ccccc12)N1CCN(c2ccccn2)CC1 | -20 | 60* | -3 | 97 | 97 | -4
CCc1ccc(/C=C2/Sc3ccccc3N(CC(=O)NCCCN3CCOCC3)C2=O)cc1 | 54* | 5 | 7 | 106 | 134 | -37
N=c1ccn(CC(=O)c2ccc(-c3ccccc3)cc2)cc1 | 23 | 58* | 7 | 101 | 119 | -52
Cc1cccn2c(=O)c3cc(C(=O)NCCN4CCOCC4)c(=N)n(CCCN4CCOCC4)c3nc12 | 79* | -5 | 3 | 101 | 102 | 19

Assay outcomes (PubChem)
